# Several values for one entry are separate records, joined by “and”; a condition that tells them apart may be missing. Equal entries are not always repeated.
# Tests used:
# L1210 = experiment: In vitro inhibitory activity against murine L1210 leukemia; assay type: functional, cell-based; conditions: Mus musculus
# Outline: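 Mouse L1210 leukemia cells were grown in RPMI 1640 with 5% fetal calf serum, penicillin and streptomycin, at 37 °C in 5% CO2. Cells were seeded at 5×10^4 cells/mL and exposed to four concentrations of compound dissolved in 50% ethanol.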
# Mus musculus [1] = experiment: Antineoplastic activity was evaluated in vivo against murine leukemia P388 (i.p./i.p.; days 1-5) and optimum dose was reported; assay type: functional
# Outline: (§1)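 BDF1 mice given 10^6 P388 lymphocytic leukemia cells ip on day 0, then treated ip on days 1-5 following NCI protocols. Full dose-response runs spanned ineffective to clearly toxic doses. Mean survival time was taken per group of eight mice and expressed as % T/C. The optimal dose is the one giving the highest T/C.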
# [2] = Toxicity in CDF1 male mice following a single intraperitoneal administration; assay type: organism-based; conditions: CDF1, mouse, in vivo, ip
# Outline: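 Acute toxicity after one ip dose in male CDF1 mice. The read-out is the LD50, given as preliminary estimates that are either a dose range or a bound in mg/kg.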
# Mus musculus [3] = experiment: In vivo % T/C activity was measured against P388 leukemia; 290; assay type: functional; outline: as §1
# Mus musculus [4] = experiment: In vivo % T/C activity was measured against P388 leukemia; assay type: functional; outline: as §1
# Mus musculus [5] = experiment: In vivo % T/C activity was measured against P388 leukemia; 210; assay type: functional; outline: as §1
# Mus musculus [6] = experiment: Antineoplastic activity was evaluated in vivo against murine leukemia P388 (i.p./i.p.; days 1-5) and optimum dose was reported;120; assay type: functional; outline: as §1
# Mus musculus [7] = experiment: In vivo % T/C activity was measured against P388 leukemia; 155; assay type: functional; outline: as §1
# Mus musculus [8] = experiment: In vivo % T/C activity was measured against P388 leukemia;250; assay type: functional; outline: as §1
IC50 (L1210),SMILES,Optimal dose (Mus musculus [1]) [mg kg-1 injection-1],other results
0.34 µg/mL and 770 nM,COc1ccc2c(c1)c(=O)c1c(NCCN(C)C)ccc3nc(C)n2c31,150,
0.02 µg/mL and 48 nM,CN(C)CCNc1ccc2ncn3c4ccc(O)cc4c(=O)c1c23,12.5,T/C (Mus musculus [5]): 210%
0.7 µg/mL and 1.55 µM,CCN(CC)CCNc1ccc2nc(C)n3c4ccc(OC)cc4c(=O)c1c23,,Optimal dose (Mus musculus [6]): 150 mg kg-1 injection-1
1.4 µg/mL and 3.2 µM,COc1ccc2c(c1)c(=O)c1c(NCCCN(C)C)ccc3nc(C)n2c31,150,
0.7 µg/mL and 1.4 µM,CCN(CC)CCCNc1ccc2nc(C)n3c4ccc(OC)cc4c(=O)c1c23,150,
0.1 µg/mL and 230 nM,Cc1nc2ccc(NCCCN(C)C)c3c(=O)c4cc(O)ccc4n1c23,100,
0.4 µg/mL and 890 nM,CCN(CC)CCCNc1ccc2nc(C)n3c4ccc(O)cc4c(=O)c1c23,25,T/C (Mus musculus [7]): 150%
3.5 µg/mL and 8.2 µM,COc1ccc2c(c1)c(=O)c1c(NCCCN(C)C)ccc3ncn2c31,150,
0.014 µg/mL and 34 nM,CN(C)CCCNc1ccc2ncn3c4ccc(O)cc4c(=O)c1c23,5,
1.1 µg/mL and 2.5 µM,CCN(CC)CCCNc1ccc2ncn3c4ccc(OC)cc4c(=O)c1c23,150,
0.08 µg/mL and 180 nM,CCN(CC)CCCNc1ccc2ncn3c4ccc(O)cc4c(=O)c1c23,25,

SMILES,IC50 (L1210),Optimal dose (Mus musculus [1]) [mg kg-1 injection-1],other results
CCN(CC)CCNc1ccc2nc(C)n3c4ccc(O)cc4c(=O)c1c23,0.11 µg/mL and 250 nM,75,LD50 [2]: 500 mg/kg; T/C (Mus musculus [3]): 280%
COc1ccc2c(c1)c(=O)c1c(NCCN(C)C)ccc3ncn2c31,0.65 µg/mL and 1.65 µM,100,
O=C1c2ccccc2C(=O)c2c(NCCNCCO)ccc(NCCNCCO)c21 [AMETANTRONE],1.77 µg/mL and 3.65 µM,12.5,T/C (Mus musculus [4]): 300%
CCN(CC)CCNc1ccc2ncn3c4ccc(O)cc4c(=O)c1c23 [C-1311],0.013 µg/mL and 31 nM,5,LD50 [2]: > 200 mg/kg
Cc1nc2ccc(NCCN(C)C)c3c(=O)c4cc(O)ccc4n1c23,0.06 µg/mL and 135 nM,12.5,T/C (Mus musculus [8]): 200%; LD50 [2]: 250 mg/kg
CCN(CC)CCNc1ccc2ncn3c4ccc(OC)cc4c(=O)c1c23,0.78 µg/mL and 1.8 µM,100,LD50 [2]: 500 mg/kg

# Source: ChEMBL document CHEMBL1125294, “Chromophore-modified antineoplastic imidazoacridinones. Synthesis and activity against murine leukemias” (J Med Chem, 1992)
